Reference: ChEMBL document CHEMBL4052588, “Design of a Biased Potent Small Molecule Inhibitor of the Bromodomain and PHD Finger-Containing (BRPF) Proteins Suitable for Cellular and in Vivo Studies” (J Med Chem, 2017)
In brackets after ≈: the same amount, converted by molar mass.

What was measured:
[1] = target: T1, Bromodomain-containing protein 1 (Homo sapiens, UniProt O95696); experiment: Binding affinity to human BRPF2 by isothermal titration calorimetry
T1 sequence (O95696 whole entry): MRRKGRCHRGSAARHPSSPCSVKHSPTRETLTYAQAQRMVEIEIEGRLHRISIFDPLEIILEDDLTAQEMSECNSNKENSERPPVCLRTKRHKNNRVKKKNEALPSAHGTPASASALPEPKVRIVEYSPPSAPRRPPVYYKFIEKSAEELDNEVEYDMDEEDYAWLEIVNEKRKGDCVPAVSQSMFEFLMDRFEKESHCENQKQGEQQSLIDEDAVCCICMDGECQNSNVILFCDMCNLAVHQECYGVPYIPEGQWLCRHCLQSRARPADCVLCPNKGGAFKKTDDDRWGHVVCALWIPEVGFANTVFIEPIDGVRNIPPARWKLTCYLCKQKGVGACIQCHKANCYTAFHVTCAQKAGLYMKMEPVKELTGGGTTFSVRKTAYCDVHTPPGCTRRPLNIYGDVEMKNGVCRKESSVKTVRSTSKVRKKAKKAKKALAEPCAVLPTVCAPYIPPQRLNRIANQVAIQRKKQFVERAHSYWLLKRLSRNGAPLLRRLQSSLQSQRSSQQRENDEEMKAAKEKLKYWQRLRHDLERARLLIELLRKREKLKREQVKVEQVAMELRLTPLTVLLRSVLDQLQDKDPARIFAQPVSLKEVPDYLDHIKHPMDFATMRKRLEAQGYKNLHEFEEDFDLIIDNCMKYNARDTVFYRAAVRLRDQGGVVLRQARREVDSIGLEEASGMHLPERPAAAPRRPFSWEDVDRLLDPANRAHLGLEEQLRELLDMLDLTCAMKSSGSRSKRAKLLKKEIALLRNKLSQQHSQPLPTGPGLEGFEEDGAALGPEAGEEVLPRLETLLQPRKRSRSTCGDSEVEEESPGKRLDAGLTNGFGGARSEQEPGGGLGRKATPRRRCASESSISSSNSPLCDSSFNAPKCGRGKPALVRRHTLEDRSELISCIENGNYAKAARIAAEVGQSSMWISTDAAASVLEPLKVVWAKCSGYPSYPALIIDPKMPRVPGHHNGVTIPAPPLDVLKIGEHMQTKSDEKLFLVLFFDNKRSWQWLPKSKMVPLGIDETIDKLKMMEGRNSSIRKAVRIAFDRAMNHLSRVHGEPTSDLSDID

[2] = target: T2, Bromodomain and PHD finger-containing protein 3 (Homo sapiens, UniProt Q9ULD4); experiment: Binding affinity to human BRPF3 by isothermal titration calorimetry
T2 sequence (Q9ULD4 whole entry): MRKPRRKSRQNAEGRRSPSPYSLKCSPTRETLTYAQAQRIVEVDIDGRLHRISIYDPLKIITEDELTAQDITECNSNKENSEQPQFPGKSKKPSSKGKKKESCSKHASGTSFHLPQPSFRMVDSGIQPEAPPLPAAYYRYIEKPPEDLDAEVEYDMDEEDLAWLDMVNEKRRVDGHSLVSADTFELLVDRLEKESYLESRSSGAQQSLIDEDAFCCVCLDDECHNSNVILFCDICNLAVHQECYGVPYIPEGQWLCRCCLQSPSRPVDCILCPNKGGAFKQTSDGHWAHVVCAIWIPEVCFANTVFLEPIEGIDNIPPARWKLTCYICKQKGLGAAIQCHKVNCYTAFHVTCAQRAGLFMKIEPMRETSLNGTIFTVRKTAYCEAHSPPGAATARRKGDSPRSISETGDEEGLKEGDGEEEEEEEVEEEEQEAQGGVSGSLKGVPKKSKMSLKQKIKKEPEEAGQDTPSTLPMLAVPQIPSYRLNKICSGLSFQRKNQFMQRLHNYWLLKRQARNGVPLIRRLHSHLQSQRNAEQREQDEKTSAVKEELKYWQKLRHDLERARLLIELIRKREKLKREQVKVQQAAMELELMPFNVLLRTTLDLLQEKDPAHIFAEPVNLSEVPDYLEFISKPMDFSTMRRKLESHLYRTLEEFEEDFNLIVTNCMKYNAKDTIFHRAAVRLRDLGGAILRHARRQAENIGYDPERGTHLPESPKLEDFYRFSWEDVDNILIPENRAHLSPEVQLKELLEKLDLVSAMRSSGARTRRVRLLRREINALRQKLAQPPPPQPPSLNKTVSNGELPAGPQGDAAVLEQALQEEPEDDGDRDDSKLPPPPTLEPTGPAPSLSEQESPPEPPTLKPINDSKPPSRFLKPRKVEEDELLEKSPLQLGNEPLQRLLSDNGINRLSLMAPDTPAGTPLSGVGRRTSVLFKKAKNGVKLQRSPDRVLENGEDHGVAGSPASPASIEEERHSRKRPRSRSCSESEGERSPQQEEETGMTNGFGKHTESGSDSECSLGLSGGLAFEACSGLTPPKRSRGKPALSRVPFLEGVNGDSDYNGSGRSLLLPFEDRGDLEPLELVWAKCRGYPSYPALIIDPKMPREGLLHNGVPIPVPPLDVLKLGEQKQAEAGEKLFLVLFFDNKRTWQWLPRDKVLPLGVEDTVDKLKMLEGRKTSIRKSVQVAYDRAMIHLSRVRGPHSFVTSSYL

[3] = Aqueous solubility of compound; format: physicochemical; details: buffer
hERG (KCNH2) = hERG (KCNH2) (Homo sapiens, UniProt Q12809); experiment: Inhibition of human ERG at 30 uM
RKO = experiment: Growth inhibition of human RKO cells after 72 hrs; format: functional
OCI-LY19 = experiment: Growth inhibition of human OCI-LY19 cells after 72 hrs; format: functional; details: OCI-LY19, 72 h
KG-1 = experiment: Growth inhibition of human KG1 cells after 72 hrs; format: functional; details: KG-1, 72 h
ASPC1 = experiment: Growth inhibition of human AsPC1 cells after 72 hrs; format: functional; details: ASPC1, 72 h
SW-620 = experiment: Growth inhibition of human SW620 cells after 72 hrs; format: functional; details: SW-620, 72 h
[4] = Volume of distribution in CD-1 mouse blood at 1 mg/kg, iv administered as bolus; format: ADME, organism-based; details: whole blood
Procedure, shortened: (§1)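 Female CD-1 mice (n = 3), single dosing: intravenous 1.0 mg/kg, or oral 3.0 mg/kg given as a suspension. Blood levels were followed over time to derive clearance, volume of distribution, elimination half-life, Cmax, Tmax, AUC0−∞, oral bioavailability and fraction absorbed.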

[5] = Fraction absorbed in CD-1 mouse at 3 mg/kg, po; format: ADME, organism-based; details: in vivo, read-out: Fabs; procedure, shortened: as §1
[6] = target: SWI/SNF-related matrix-associated actin-dependent regulator of chromatin subfamily A member 2 (Homo sapiens, UniProt P51531); experiment: Inhibition of human SMARCA2A expressed in Escherichia coli BL21 after 1 hr by BROMOscan assay
[7] = target: Chromatin remodeling regulator CECR2 (Homo sapiens, UniProt Q9BXF3); experiment: Inhibition of human His tagged CECR2 incubated for 30 mins followed by addition of biotinylated peptide and further incubation for 30 mins measured by AlphaScreen assay
[8] = target: Nucleosome-remodeling factor subunit BPTF (Homo sapiens, UniProt Q12830); experiment: Inhibition of human His tagged FALZ incubated for 30 mins followed by addition of biotinylated peptide and further incubation for 30 mins measured by AlphaScreen assay

Chain of Chromatin remodeling regulator CECR2 (Q9BXF3 whole entry): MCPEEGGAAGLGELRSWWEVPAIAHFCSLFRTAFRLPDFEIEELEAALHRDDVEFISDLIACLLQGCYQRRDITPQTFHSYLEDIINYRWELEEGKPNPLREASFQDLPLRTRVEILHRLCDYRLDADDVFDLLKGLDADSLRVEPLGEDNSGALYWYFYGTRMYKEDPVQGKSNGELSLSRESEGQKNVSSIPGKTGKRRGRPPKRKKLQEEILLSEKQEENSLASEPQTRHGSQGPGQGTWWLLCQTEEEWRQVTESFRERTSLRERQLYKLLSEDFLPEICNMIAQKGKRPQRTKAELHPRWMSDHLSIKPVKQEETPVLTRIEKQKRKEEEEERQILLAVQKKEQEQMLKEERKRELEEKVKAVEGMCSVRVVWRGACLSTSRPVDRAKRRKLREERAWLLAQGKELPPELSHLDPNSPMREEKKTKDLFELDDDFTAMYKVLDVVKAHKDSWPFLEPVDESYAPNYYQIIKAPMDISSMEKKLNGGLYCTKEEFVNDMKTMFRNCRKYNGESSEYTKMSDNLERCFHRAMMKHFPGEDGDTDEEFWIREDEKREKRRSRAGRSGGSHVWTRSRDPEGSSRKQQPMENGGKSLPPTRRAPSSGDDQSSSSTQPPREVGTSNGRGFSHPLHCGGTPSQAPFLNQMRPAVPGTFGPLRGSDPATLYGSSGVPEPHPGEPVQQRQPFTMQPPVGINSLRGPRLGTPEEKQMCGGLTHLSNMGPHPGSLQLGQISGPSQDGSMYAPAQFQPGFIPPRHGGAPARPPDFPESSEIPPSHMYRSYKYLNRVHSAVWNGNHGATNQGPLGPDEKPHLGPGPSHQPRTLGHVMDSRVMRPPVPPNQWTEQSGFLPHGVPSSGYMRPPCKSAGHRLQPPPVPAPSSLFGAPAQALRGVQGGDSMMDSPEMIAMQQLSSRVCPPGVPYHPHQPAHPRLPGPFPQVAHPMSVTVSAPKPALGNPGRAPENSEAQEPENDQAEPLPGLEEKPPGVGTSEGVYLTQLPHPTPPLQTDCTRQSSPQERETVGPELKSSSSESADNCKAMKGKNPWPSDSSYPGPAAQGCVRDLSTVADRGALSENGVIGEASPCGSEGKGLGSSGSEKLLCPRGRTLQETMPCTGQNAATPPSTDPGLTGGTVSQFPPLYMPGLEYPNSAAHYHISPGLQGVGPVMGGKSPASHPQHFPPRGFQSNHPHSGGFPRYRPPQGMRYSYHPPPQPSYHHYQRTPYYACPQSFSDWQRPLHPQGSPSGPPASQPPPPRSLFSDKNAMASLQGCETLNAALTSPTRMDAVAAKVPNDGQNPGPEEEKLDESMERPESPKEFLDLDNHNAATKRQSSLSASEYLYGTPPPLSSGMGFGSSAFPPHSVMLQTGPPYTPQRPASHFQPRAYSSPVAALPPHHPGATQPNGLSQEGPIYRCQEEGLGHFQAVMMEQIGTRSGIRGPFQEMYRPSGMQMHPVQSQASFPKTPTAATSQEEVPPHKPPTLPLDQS
Chain of hERG (KCNH2) (Q12809 whole entry): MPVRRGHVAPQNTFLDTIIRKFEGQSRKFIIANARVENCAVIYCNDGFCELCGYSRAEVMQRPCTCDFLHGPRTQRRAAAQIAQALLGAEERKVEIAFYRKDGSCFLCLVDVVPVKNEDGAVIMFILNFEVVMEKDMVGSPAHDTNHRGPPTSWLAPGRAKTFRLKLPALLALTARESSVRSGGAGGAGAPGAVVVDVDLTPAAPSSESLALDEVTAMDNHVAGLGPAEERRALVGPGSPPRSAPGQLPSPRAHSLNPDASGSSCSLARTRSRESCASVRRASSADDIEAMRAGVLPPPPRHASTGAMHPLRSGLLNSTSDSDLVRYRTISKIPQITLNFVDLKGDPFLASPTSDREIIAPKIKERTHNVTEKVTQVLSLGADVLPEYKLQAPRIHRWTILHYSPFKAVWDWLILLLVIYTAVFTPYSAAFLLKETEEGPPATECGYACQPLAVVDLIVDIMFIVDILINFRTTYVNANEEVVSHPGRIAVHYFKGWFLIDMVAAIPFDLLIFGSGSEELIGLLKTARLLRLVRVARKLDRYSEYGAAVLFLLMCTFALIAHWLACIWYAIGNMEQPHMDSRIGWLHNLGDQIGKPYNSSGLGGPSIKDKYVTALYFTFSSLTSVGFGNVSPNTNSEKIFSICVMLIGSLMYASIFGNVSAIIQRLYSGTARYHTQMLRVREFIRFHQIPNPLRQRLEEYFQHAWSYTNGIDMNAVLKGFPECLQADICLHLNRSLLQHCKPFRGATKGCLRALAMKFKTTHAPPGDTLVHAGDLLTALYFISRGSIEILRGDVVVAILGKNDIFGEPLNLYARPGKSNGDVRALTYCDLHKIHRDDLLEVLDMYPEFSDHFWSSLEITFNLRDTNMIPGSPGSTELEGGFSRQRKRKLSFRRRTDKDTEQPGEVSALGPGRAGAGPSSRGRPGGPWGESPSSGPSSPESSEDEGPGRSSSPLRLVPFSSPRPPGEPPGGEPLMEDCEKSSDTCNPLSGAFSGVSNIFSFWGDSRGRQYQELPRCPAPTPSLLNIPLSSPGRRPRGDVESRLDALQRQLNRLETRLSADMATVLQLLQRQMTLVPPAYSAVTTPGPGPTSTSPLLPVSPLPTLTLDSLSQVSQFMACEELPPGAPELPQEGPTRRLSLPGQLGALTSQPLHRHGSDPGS
Chain of SWI/SNF-related matrix-associated actin-dependent regulator of chromatin subfamily A member 2 (P51531 whole entry): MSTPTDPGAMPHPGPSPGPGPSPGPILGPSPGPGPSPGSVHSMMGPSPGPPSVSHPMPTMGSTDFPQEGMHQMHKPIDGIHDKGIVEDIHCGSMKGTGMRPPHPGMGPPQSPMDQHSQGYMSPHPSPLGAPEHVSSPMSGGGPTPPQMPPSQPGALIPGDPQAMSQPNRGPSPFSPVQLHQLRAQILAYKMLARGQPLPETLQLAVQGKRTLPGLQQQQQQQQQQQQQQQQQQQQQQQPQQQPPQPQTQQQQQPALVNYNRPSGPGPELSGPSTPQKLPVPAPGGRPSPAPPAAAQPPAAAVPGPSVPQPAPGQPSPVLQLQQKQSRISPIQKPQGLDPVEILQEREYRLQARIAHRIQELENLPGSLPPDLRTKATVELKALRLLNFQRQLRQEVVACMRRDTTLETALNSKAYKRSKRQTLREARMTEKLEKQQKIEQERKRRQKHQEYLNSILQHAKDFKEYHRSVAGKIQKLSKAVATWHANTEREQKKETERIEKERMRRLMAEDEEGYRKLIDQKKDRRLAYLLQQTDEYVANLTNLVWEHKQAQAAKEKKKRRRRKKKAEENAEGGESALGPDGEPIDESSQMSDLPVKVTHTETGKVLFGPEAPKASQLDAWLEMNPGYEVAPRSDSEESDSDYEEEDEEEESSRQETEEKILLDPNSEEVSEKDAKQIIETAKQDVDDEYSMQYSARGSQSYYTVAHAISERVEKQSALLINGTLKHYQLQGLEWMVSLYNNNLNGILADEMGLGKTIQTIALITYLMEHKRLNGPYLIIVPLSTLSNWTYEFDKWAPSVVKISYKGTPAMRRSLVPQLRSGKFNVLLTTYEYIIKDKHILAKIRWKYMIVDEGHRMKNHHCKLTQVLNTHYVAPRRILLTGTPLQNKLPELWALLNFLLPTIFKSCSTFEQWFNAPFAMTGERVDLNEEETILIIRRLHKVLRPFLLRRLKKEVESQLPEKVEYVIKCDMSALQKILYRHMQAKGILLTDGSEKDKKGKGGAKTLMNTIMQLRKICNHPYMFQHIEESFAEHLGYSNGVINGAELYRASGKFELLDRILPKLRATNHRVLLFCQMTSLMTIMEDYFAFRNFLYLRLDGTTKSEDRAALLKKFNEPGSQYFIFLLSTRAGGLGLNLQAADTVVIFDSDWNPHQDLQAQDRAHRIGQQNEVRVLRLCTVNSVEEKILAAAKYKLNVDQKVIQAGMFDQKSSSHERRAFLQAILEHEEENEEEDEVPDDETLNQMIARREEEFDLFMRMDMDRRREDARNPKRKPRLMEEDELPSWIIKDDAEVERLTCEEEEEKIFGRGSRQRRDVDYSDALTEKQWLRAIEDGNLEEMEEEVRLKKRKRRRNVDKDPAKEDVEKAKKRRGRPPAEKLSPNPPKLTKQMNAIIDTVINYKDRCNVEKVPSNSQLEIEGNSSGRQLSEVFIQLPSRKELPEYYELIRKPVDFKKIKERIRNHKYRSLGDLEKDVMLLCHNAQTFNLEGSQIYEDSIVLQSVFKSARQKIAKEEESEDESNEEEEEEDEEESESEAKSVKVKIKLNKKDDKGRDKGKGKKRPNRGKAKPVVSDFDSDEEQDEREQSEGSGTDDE

| Kd [1] [µM] | Kd [2] [µM] | solubility [3] [µM] | GI50 (OCI-LY19) [µM] | GI50 (ASPC1) [µM] | GI50 (SW-620) [µM] | Vd [4] [L/kg] | Fa [5] [%] | IC50 [6] [µM] | IC50 [7] [µM] | IC50 [8] [µM] | SMILES | inhibition at 30 µM (hERG (KCNH2)) [%] | GI50 (RKO) [µM] | GI50 (KG-1) [µM] |
| --- | --- | --- | --- | --- | --- | --- | --- | --- | --- | --- | --- | --- | --- | --- |
| 0.21 | 0.94 | 100 (≈ 35.3 µg/mL) | 1 to 10 | 1 to 10 | 1 to 10 | 0.7 | 51 |  |  |  | Cc1cc2cc(NS(=O)(=O)c3ccc(C#N)cc3)ccc2n(C)c1=O | 45.6 | 1 to 10 | 7 |
|  |  |  |  |  |  |  |  | 77 | > 20 | > 20 | CCc1cc2cc(NS(=O)(=O)c3ccc(C#N)cc3)ccc2n(CC)c1=O |  |  |  |
